Experimental data of several laboratories.
CDK4 with cyclin D1: Cyclin-dependent kinase 4, with cyclin D1 (CDK4, Homo sapiens, UniProt P11802)
CDK4: Cyclin-dependent kinase 4 (CDK4, Homo sapiens, UniProt P11802)
CDK4 with cyclin D3: Cyclin-dependent kinase 4, with cyclin D3 (CDK4, Homo sapiens, UniProt P11802)

target | test | setting | remaining binding [%] | SMILES
CDK4 with cyclin D1 | binding, competition with immobilised ligand | 1 µM | 79 | CCN1CCN(Cc2ccc(C(=O)Nc3ccc(C)c(Oc4ccc5c(c4)CC(=O)N5)c3)cc2C(F)(F)F)CC1
CDK4 with cyclin D1 | cell-free assay, competition with immobilised ligand | 1 µM | 100 | CC(=O)c1c(NS(C)(=O)=O)c2cc(-c3ccc(Cl)cc3)c(-c3ccc(Cl)cc3Cl)nc2n(C)c1=O
CDK4 | binding, competition with immobilised ligand | 1 µM | 99 | COc1cnc(Nc2cccc(S(N)(=O)=O)c2)nc1N1CCN(c2ccccc2)C(=O)C1
CDK4 | binding, competition with immobilised ligand | 1 µM | 50 | O=C(NCCCN1CCOCC1)c1ccc(Nc2ncc(Cl)c(-c3ccc(Cl)s3)n2)cc1
CDK4 with cyclin D1 | binding | 1 µM | 84 | Cc1cnn2ncc(-c3ccnc(N(C)C)n3)c2c1
CDK4 with cyclin D3 | binding, competition with immobilised ligand | 1 µM | 93 | Nc1ncc2c(n1)-c1c([nH]c3ccc(C#CC4CC4)cc13)CCCC2
CDK4 with cyclin D1 | cell-free assay, competition with immobilised ligand | 1 µM | 100 | FC(F)(F)c1ccc2c(c1)nc(-c1cccnc1)n2C1CC1
CDK4 | binding | 1 µM | 100 | CN(c1nccc(-c2cnn3ncccc23)n1)C1CC1
CDK4 with cyclin D3 | binding, competition with immobilised ligand | 10 µM | 86 | c1cncc(-c2cccc(Nc3nccc(NC4CCCCC4)n3)c2)c1
CDK4 with cyclin D1 | cell-free assay, competition with immobilised ligand | 1 µM | 100 | CS(=O)(=O)NCC[C@H](NC(=O)c1cncc2c1cnn2-c1ccc(F)cc1)c1ccnc(S(C)(=O)=O)c1
CDK4 with cyclin D1 | binding | 1 µM | 97 | COc1ccnn2ncc(-c3ccnc(N(C)C)n3)c12
CDK4 with cyclin D3 | binding, competition with immobilised ligand | 1 µM | 100 | CNC(=O)[C@@H]1CC[C@@H](n2c(-c3ccc4cnccc4c3)nc3ccc(C(=O)NCc4cccc(C(N)=O)c4)cc32)C1
CDK4 with cyclin D3 | cell-free assay, competition with immobilised ligand | 1 µM | 71 | C[C@@H]1CN(c2cc(-c3nn(C)c4ccc(OC5(C)CC5)cc34)ncn2)C[C@H](C)O1
CDK4 with cyclin D3 | binding, competition with immobilised ligand | 1 µM | 20 | O=C(NCC1CCOCC1)c1n[nH]cc1NC(=O)c1c(F)cccc1F
CDK4 | binding | 1 µM | 75 | N[C@H]1CCN(c2nccc(-c3cnn4ncccc34)n2)C1
CDK4 with cyclin D3 | binding, competition with immobilised ligand | 1 µM | 98 | O=C(Nc1c[nH]nc1C(=O)NC1CCNCC1)c1cc(F)cc(F)c1
CDK4 with cyclin D1 | binding, competition with immobilised ligand | 1 µM | 0.1 | O=C(c1ccc(Nc2ncc(Cl)c(-c3ccc(Cl)s3)n2)cc1)N1CCC(N2CCCC2)CC1

target | test | setting | remaining binding [%] | SMILES
CDK4 | binding, competition with immobilised ligand | 1 µM | 100 | c1ccc(N2CCN(Cc3nc4ccccc4[nH]3)CC2)nc1
CDK4 with cyclin D3 | binding | 1 µM | 48 | CN(C)c1nccc(-c2cnc3ncccn23)n1
CDK4 | binding, competition with immobilised ligand | 1 µM | 76 | COc1cnc(Nc2cccc(S(N)(=O)=O)c2)nc1N1CCN(c2ccccc2)CC1
CDK4 | binding, competition with immobilised ligand | 1 µM | 40 | Cc1cnc(Nc2ccc(C(=O)N3CCC(N4CCCC4)CC3)cc2)nc1-c1cc2ccccc2s1
CDK4 | binding | 1 µM | 79 | C[C@@H]1CCN(c2nccc(-c3cnn4ncccc34)n2)C1
CDK4 with cyclin D3 | cell-free assay, competition with immobilised ligand | 5 µM | 57 | FC(F)(F)Oc1cccc(-c2cnc3ccc(-c4ccncc4)nn23)c1
CDK4 with cyclin D3 | cell-free assay, competition with immobilised ligand | 5 µM | 100 | COc1ncc2cc3ccccc3nc2c1C#N
CDK4 with cyclin D3 | cell-free assay, competition with immobilised ligand | 1 µM | 91 | O=S(=O)(NC1CCC(c2cc(F)ccc2F)(S(=O)(=O)c2ccc(Cl)cc2)CC1)C(F)(F)F (stereo not shown)
CDK4 | binding | 1 µM | 78 | c1cnn2ncc(-c3ccnc(N4CCC45COC5)n3)c2c1
CDK4 with cyclin D1 | cell-free assay, competition with immobilised ligand | 1 µM | 100 | N#CC1(c2ccccn2)CCN(Cc2cc(C(=O)N3CCCC3)c(=O)n3ccccc23)CC1
CDK4 with cyclin D3 | binding, competition with immobilised ligand | 1 µM | 72 | O=C(NCCCN1CCOCC1)c1ccc(Nc2nccc(-c3cc4ccccc4s3)n2)cc1
CDK4 | binding | 1 µM | 100 | CN(C)c1ncc(F)c(-c2cnn3ncccc23)n1
CDK4 with cyclin D1 | binding, competition with immobilised ligand | 0.1 µM | 73 | C[C@@H](c1ccc(-n2cnc3c(N)ncnc32)cc1)N1CCc2nn(C)c(Cc3ccccc3)c2C1=O
CDK4 | binding, competition with immobilised ligand | 1 µM | 21 | O=C(c1ccc(Nc2ncc(Cl)c(-c3cc4ccccc4s3)n2)cc1)N1CCC(N2CCCC2)CC1
CDK4 with cyclin D1 | cell-free assay, competition with immobilised ligand | 1 µM | 100 | CC(C)(O)c1cncc(-c2nc3ccc(F)cc3n2C2CC2)c1
CDK4 with cyclin D3 | binding, competition with immobilised ligand | 1 µM | 18 | O=C(c1ccc(Nc2nccc(-c3cc4ccccc4s3)n2)cc1)N1CCC(N2CCCC2)CC1
CDK4 with cyclin D3 | binding, competition with immobilised ligand | 1 µM | 100 | C=CC(=O)N1CCC(C(=O)NCC(=O)N2CCN(c3nc(-c4cnc(N)nc4C(F)F)nc(N4CCOCC4)n3)CC2)CC1
